Article PMC5615838 (Toxicology Reports, 2016)

Experiments:
[1] = test system: GPCRs, ion channels, nuclear receptors, transporters; assay: lead profiling receptor screen; format: binding; details: 10 μM
hERG = hERG (Homo sapiens, UniProt Q12809); assay: hERG electrophysiology; format: cell-based
CYP1A2 = biological target: T1, CYP1A2 (Homo sapiens, UniProt P05177); assay: CYP inhibition, LC–MS/MS assay in human liver microsomes; format: in vitro ADME; details: pooled human liver microsomes, probe phenacetin
T1 sequence (P05177 1-516): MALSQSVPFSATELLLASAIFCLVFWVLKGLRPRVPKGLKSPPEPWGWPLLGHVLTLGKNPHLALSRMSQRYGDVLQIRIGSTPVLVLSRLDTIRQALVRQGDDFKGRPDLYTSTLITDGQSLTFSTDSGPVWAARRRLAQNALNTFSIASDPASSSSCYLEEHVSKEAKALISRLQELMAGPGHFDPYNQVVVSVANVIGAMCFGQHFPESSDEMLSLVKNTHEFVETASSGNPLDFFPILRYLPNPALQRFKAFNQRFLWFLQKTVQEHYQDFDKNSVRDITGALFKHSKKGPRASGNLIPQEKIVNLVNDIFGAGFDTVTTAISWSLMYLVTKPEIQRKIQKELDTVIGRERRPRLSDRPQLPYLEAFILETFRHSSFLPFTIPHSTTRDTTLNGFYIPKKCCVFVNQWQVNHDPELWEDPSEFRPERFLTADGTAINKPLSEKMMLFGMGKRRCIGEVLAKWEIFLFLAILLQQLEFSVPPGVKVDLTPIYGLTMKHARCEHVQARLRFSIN
In short: (§1)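 Follow-up CYP panel in pooled human liver microsomes with CYP-specific probe substrates; CYP-specific metabolites quantified by LC-MS/MS. Test compound at 10 μM. Percent inhibition reported.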

CYP2C9 = CYP2C9 (Homo sapiens, UniProt P11712); assay: as above; format: in vitro ADME; details: pooled human liver microsomes, probe tolbutamide
In short: as §1

CYP2C19 = CYP2C19 (Homo sapiens, UniProt P33261); assay: as above; format: in vitro ADME; details: pooled human liver microsomes, probe S-mephenytoin
In short: as §1

CYP3A4 = CYP3A4 (Homo sapiens, UniProt P08684); assay: as above; format: in vitro ADME; details: pooled human liver microsomes, probe midazolam
In short: as §1

[2] = in vitro metabolism in human liver microsomes; format: in vitro ADME; details: 50 μM, 120 min
[3] = in vitro metabolism in rat liver microsomes; format: in vitro ADME; details: 50 μM, 120 min
[4] = pharmacokinetics and oral bioavailability of S6821; format: in vivo, rat
[5] = test system: S. typhimurium strains TA98, TA100, TA1535, TA1537 and E. coli strain WP2 uvrA; assay: bacterial reverse mutation test; format: cell-based, Salmonella typhimurium, Escherichia coli; details: 50–5000 μg/plate, plate incorporation and pre-incubation, ±S9
bone marrow PCEs = assay: in vivo micronucleus assay; parameters: species or system mouse; details: 500, 1000, 2000 mg/kg bw/day (oral), 2 days, male CD-1 mice
[6] = 28-day dose-range finding toxicity study, diet; format: in vivo, rat; details: 28 days
In short: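 Crl:CD(SD) rats, 5/sex/group, fed test compound in the diet at 10, 30 or 100 mg/kg bw/day for 28 days, with a vehicle-diet control group of 5/sex. Assessed survival, clinical signs, body weight, food consumption, hematology, clinical chemistry, organ weights and gross pathology. Livers examined microscopically in the 0 and 100 mg/kg bw/day groups.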

[7] = 90-day subchronic toxicity study, diet; format: in vivo, rat
In short: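 Sprague-Dawley Crl:CD(SD) rats, 20/sex/group, received test compound continuously in the diet at 0, 10, 30 or 100 mg/kg bw/day for 90 consecutive days. Body-weight gain and food consumption were monitored. Clinical signs were recorded throughout treatment.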

[8] = dose range-finding developmental toxicity study; format: in vivo, rat; details: 125, 250, 500, 1000 mg/kg bw/day oral gavage, gestation days 6-20
[9] = JECFA SPET dietary exposure estimate; parameters: species or system human; details: 28- and 90-day toxicology studies
[10] = biological target: human bitter receptor hTAS2R8; details: antagonist; cited from earlier work
[11] = test system: human peripheral blood lymphocytes; assay: in vitro chromosome aberration test; details: 200–1300 μg/mL, 3 or 21 hr exposure, ±S9
[12] = male, Sprague-Dawley, rat, plasma, iv, 1 mg/kg
[13] = male, Sprague-Dawley, rat, plasma, po, 10 mg/kg
[14] = male, Sprague-Dawley, rat, plasma, po, 30 mg/kg
[15] = male, Sprague-Dawley, rat, plasma, po, 100 mg/kg

Chain of CYP2C9 (P11712 whole entry): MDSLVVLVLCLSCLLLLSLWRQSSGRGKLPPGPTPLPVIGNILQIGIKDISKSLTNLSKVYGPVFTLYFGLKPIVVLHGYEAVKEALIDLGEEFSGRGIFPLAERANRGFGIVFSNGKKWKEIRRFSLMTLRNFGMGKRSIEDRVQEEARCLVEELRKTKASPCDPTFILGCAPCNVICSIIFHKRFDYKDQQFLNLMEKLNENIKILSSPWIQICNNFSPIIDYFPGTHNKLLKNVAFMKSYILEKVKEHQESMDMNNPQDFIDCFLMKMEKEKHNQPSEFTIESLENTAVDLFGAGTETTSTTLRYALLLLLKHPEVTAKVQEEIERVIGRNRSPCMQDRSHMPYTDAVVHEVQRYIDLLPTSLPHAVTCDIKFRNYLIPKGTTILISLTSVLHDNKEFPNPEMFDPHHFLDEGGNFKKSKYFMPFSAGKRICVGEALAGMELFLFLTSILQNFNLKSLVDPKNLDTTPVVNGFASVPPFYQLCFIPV
Chain of hERG (Q12809 whole entry): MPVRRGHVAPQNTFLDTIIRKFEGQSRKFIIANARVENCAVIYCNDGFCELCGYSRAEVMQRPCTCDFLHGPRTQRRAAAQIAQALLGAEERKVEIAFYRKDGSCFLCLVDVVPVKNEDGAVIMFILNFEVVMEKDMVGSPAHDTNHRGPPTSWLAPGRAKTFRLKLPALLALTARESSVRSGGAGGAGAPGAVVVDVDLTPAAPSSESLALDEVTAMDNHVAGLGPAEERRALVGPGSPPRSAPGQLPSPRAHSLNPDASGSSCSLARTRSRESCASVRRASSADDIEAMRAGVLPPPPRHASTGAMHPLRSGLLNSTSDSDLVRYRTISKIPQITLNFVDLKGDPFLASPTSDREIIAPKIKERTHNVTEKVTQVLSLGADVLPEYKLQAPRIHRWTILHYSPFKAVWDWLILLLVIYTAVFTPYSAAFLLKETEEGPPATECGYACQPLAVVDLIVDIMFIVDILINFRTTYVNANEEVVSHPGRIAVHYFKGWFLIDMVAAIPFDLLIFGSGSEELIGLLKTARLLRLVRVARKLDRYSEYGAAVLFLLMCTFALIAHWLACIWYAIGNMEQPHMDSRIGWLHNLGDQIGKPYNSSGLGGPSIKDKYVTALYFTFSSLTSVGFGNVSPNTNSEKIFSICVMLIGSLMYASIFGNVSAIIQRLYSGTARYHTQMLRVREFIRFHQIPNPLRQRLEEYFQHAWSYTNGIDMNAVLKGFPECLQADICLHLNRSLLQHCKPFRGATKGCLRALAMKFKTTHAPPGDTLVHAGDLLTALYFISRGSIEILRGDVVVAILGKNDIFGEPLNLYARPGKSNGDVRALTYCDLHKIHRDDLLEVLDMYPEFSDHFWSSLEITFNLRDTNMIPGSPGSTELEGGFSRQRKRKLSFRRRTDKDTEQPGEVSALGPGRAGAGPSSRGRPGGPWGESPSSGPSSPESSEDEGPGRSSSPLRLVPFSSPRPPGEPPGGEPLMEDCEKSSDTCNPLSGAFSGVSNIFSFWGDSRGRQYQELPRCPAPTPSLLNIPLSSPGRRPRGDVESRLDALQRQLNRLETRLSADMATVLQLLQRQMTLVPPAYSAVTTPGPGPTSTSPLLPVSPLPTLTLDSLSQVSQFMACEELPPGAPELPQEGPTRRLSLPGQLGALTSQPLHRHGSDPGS
Chain of CYP2C19 (P33261 whole entry): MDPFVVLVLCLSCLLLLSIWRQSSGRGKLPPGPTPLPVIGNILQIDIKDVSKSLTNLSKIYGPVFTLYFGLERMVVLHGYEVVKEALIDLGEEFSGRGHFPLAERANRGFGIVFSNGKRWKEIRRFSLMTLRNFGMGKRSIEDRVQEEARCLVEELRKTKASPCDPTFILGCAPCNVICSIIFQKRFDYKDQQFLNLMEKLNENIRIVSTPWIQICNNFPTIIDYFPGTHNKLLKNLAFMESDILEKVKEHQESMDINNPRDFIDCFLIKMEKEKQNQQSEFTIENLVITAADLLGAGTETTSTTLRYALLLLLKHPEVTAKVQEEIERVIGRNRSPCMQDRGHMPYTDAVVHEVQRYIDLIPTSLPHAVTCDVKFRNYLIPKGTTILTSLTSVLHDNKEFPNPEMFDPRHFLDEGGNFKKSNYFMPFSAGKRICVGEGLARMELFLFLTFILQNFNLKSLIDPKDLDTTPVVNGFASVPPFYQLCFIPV
Chain of CYP3A4 (P08684 whole entry): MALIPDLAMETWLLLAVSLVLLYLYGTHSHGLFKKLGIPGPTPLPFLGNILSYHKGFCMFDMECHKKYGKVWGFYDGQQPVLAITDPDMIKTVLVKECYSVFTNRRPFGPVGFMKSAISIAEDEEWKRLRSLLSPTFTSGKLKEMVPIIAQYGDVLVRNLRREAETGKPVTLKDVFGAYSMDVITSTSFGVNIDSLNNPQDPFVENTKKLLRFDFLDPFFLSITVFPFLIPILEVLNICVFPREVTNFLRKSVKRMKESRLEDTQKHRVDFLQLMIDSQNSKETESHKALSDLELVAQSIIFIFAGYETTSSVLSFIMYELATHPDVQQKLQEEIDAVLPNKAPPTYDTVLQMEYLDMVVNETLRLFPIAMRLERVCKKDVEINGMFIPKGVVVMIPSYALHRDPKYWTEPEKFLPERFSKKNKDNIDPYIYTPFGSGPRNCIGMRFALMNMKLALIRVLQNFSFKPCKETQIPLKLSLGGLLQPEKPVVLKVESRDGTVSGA

Question: Which results are given for Cc1noc(C)c1Cn1cc(N2C(=O)CN(Cc3cccc(O)c3)C2=O)cn1 [S6821, 3-(1-((3,5-dimethylisoxazol-4-yl)methyl)-1H-pyrazol-4-yl)-1-(3-hydroxybenzyl)imidazolidine-2,4-dione]?
Answer: significant responses (≥50% inhibition or stimulation) [1]: No significant responses; inhibition at 10 µM (hERG): < 10%; inhibition at 10 µM (CYP1A2): 18%; inhibition at 10 µM (CYP2C9): -3%; inhibition at 10 µM (CYP2C19): 8%; inhibition at 10 µM (CYP3A4): 4%; parent S6821 remaining, peak area % of time 0 [2]: 75%; parent S6821 remaining, peak area % of time 0 [3]: 56%; AUC0-last/dose ([4]; iv 1.0 mg/kg bw S6821): 161 ng·h/mL/mg/kg; Vss, times the total body water volume in the rat ([4]; iv, body water 668 mL/kg): 0.84 times; CL as % of hepatic blood flow in the rat ([4]; iv, hepatic blood flow 55.2 mL/min/kg): 190%; AUC(0-t) [4, 12]: 161 ng·h/mL; Cmax [4, 12]: 619 ng/mL; Tmax [4, 12]: 4.8 min; Vd [4, 12]: 0.563 L/kg; clearance [4, 12]: 105 mL/min/kg; half-life [4, 12]: 6 min; AUC(0-t) [4, 13]: 28 ng·h/mL; Cmax [4, 13]: 12.3 ng/mL; Tmax [4, 13]: 30 min; bioavailability [4, 13]: 1.74%; half-life [4, 13]: 120 min; AUC(0-t) [4, 14]: 201 ng·h/mL; Cmax [4, 14]: 38.5 ng/mL; Tmax [4, 14]: 30 min; bioavailability [4, 14]: 4.16%; half-life [4, 14]: 426 min; AUC(0-t) [4, 15]: 410 ng·h/mL; Cmax [4, 15]: 68.1 ng/mL; Tmax [4, 15]: 30 min; bioavailability [4, 15]: 2.55%; half-life [4, 15]: 258 min; AUC0-last/dose ([4]; oral gavage 10 mg/kg bw S6821): 2.80 ng·h/mL/mg/kg; AUC0-last/dose ([4]; oral gavage 30 mg/kg bw S6821): 6.70 ng·h/mL/mg/kg; AUC0-last/dose ([4]; oral gavage 100 mg/kg bw S6821): 4.10 ng·h/mL/mg/kg; Reverse mutation (in vitro), Result [5]: Negative; Micronucleus formation (in vivo), Result (bone marrow PCEs): Negative; MTD ([6]; 10, 30, 100 mg/kg bw/day food ad-mix, male & female): > 100 mg/kg bw/day; Findings ([6]; up to 100 mg/kg bw/day): No test-article related findings; NOAEL ([7]; 10, 30, 100 mg/kg bw/day food ad-mix, 90 days, both sexes): 100 mg/kg bw/day; NOEL ([7]; 90 days, females): 100 mg/kg bw/day; NOEL ([7]; 90 days, males): 30 mg/kg bw/day; Motor activity scores ([7]; males, 100 mg/kg bw/day, week 12, second half of 1-hour recording): slightly higher than those of controls; Findings ([7]; up to 100 mg/kg bw/day, 90 days): No test-article related findings; Findings [8]: No maternal toxicity or effect on intrauterine growth up to 1000 mg/kg bw/day; NOAEL of 100 mg/kg bw/day as multiple of estimated dietary exposure [9]: 1500 times; IC50 [10]: 35 nM; Chromosome aberration (in vitro), Result [11]: Negative
